# Legend:
# Homo sapiens = species on record: Homo sapiens; assay: Selectivity index, ratio of IC50 for human recombinant MAOB to IC50 for human recombinant MAOA
# Outline: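 MAO-A (0.005 mg/mL; 150 μM kynuramine, 60 min, 37 °C, […]) and MAO-B (0.01 mg/mL; 1000 μM benzylamine, 30 min, 37 °C, perchloric acid stop, benzaldehyde by HPLC-UV at 254 nm) in isotonic 0.1 M phosphate pH 7.4. Inhibitor 0–7000 μM. IC50s from sigmoidal log curves in triplicate. SI = MAO-B IC50 / MAO-A IC50.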
# [1] = biological target: T1, Amine oxidase [flavin-containing] A (Homo sapiens, UniProt P21397); assay: Inhibition of human recombinant MAOA expressed in insect cells assessed as oxidation of kynuramine substrate measured after additional substrate added after 90 mins incubation; details: 1.5 h
# T1 sequence (P21397 whole entry): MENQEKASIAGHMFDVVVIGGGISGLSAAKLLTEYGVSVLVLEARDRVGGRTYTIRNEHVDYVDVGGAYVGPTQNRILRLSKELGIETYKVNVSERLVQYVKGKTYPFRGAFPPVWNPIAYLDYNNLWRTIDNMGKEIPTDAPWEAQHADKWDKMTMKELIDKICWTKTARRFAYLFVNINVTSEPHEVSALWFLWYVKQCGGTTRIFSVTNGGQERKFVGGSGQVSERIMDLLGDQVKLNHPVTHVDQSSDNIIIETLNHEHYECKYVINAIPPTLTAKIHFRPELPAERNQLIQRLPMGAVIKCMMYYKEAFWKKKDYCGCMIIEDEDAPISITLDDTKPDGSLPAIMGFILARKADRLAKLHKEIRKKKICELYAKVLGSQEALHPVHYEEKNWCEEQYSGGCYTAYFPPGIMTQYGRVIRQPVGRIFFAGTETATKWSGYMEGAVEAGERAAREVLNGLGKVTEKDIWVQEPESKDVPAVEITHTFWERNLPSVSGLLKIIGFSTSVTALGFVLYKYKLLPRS
# [2] = biological target: T1, Amine oxidase [flavin-containing] A; assay: Inhibition of human recombinant MAOA expressed in insect cells using kynuramine substrate after 60 mins
# [3] = biological target: T2, Amine oxidase [flavin-containing] B (Homo sapiens, UniProt P27338); assay: Inhibition of human recombinant MAOB expressed in insect cells using benzylamine hydrochloride as substrate after 30 mins
# T2 sequence (P27338 whole entry): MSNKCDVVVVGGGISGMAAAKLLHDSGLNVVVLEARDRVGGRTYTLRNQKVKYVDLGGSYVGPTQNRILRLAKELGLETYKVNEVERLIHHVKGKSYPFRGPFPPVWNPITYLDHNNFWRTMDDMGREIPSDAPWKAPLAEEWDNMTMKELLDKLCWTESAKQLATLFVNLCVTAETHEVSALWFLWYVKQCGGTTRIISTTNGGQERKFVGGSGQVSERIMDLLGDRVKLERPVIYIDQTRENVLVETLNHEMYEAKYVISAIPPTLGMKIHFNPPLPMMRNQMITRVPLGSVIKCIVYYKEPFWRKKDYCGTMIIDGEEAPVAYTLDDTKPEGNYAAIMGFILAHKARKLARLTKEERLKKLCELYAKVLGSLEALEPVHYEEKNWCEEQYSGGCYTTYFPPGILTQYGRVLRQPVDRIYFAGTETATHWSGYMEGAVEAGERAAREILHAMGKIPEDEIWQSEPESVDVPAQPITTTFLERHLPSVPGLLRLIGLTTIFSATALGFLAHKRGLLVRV
# Outline: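 Human recombinant MAO-B (0.01 mg/mL) in 0.1 M isotonic phosphate buffer pH 7.4, inhibitor 0–7000 µM, benzylamine 1000 µM final, 30 min at 37 °C. Stopped with perchloric acid; benzaldehyde measured by reverse-phase HPLC with UV 254 nm. IC50 from sigmoidal log dose–response fit; triplicate, mean ± SD.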
# [4] = biological target: T1, Amine oxidase [flavin-containing] A; assay: Inhibition of human recombinant MAOA expressed in insect cells assessed as formation of 4-hydroxyquinoline at 0.5 uM preincubated for 1 hr before kynuramine substrate measured after 12 hrs of dialysis
# Outline: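 MAO-A (0.005 mg/mL) in 0.1 M sodium phosphate pH 7.4 made isotonic with NaCl, preincubated 1 h at 37 °C without substrate with inhibitor (final volume 1 mL), then dialyzed overnight at 0 °C against 250 mL buffer. Activity in dialysate read as product formation at 310 nm with 150 μM kynuramine over 60 min at 37 °C. 4-Hydroxyquinoline quantified by calibration curve. Means ± SD, n = 3.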
# [5] = biological target: T1, Amine oxidase [flavin-containing] A; assay: Inhibition of human recombinant MAOA expressed in insect cells using kynuramine as substrate at 50 uM preincubated up to 40 mins before kynuramine substrate addition measured after 30 mins; details: 0.5 h
# Outline: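 MAO-A preincubated at 37 °C in 0.1 M isotonic phosphate buffer pH 7.4 with inhibitor, or buffer control, for […]. Diluted 50-fold into buffer containing kynuramine, then incubated 30 min. Activity is % of control; mean ± SD, n = 3.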
SMILES,Ratio IC50 (Homo sapiens),inhibition (INH) [1],IC50 [2],IC50 [3],inhibition (INH) [4],inhibition (INH) [5]
COc1ccc(CCN2CC=CCC2)cc1OC,12.3,Not Active,111 µM,1360 µM,,
C1=CCN(Cc2ccccc2)CC1,41.6,Not Active,157 µM,6540 µM,,
C#CCN(C)CCCOc1ccc(Cl)cc1Cl [CLORGILINE],,,,,Active,
Fc1ccc(CCN2CC=CCC2)cc1,193,Not Active,27.3 µM,5270 µM,,
Clc1ccc(CCN2CC=CCC2)c(Cl)c1,11.1,Not Active,6.1 µM,67.2 µM,,
O=[N+]([O-])c1ccc(CCN2CC=CCC2)cc1,7.2,Not Active,37.8 µM,272 µM,,Active

# From ChEMBL document CHEMBL1938394, “Time-dependent slowly-reversible inhibition of monoamine oxidase A by N-substituted 1,2,3,6-tetrahydropyridines” (Bioorg Med Chem, 2011)
